Data set [1] deals with L1210. Description: Antitumor activity against mouse L1210 cells allografted in ip dosed C3H/DBA2 F1 mouse assessed as optimum dose required to increase in maximum life span administered as qd for 5 days. Type of data set: functional. A digest of the protocol: (§1)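 Mice: C3H/DBA2 F1 hybrids, 18.5-22.5 g, inoculated ip with 10⁵ L1210 cells on day 1. Treatment ip daily for 5 days from 24 h later, dose in 0.2 ml water (suspended or dissolved). T/C = ratio of mean life spans, treated vs control; optimum dose gives maximum T/C.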

The subject of data set [2] is L1210. Description: Antitumor activity against mouse L1210 cells allografted in C3H/DBA2 F1 mouse assessed as increase in life span at optimum dose, ip qd administered for 5 days relative to control. Type of data set: functional. In short, it runs like this:
as §1

The nature of data set [3]: Dissociation constant, pKa of the compound. Type of data set: physicochemical.

For `CCS(=O)(=O)Nc1ccc(Nc2c3ccccc3[n+](C)c3ccccc23)cc1`, the Activity with L1210 [1] came to 110 mg/kg/day. Also, the T/C – broadly, the result in the treated group divided by that in the control group, in per cent – in the data set with L1210 [2] turned out to be 166%.
The corresponding values for `COc1cc(NS(C)(=O)=O)ccc1Nc1c2ccccc2nc2ccc(Cl)cc12` are 10 mg/kg/day and 172%.
On to `C[n+]1c2ccccc2c(Nc2ccccc2)c2cc(N)ccc21`, for which, in the data set with L1210 [1], the Activity was determined as 14 mg/kg/day. In addition, the T/C in the data set with L1210 [2] turned out to be 162%.
Take `COc1cc(NS(C)(=O)=O)ccc1Nc1c2ccccc2[n+](C)c2ccc(Cl)cc12`: in the data set on L1210 [1], the Activity is 12 mg/kg/day. In addition, the T/C in the data set on L1210 [2] was 179%.
For the molecule `CCS(=O)(=O)Nc1ccc(Nc2c3ccccc3[n+](C)c3ccc(Cl)cc23)c(OC)c1`, the Activity with L1210 [1] stood at 60 mg/kg/day. Besides, in the data set on L1210 [2], the T/C is on record as 166%.
Turning to `CS(=O)(=O)Nc1ccc(Nc2c3ccccc3nc3cc(N)ccc23)cc1`, the Activity in the data set with L1210 [1] is 25 mg/kg/day. In the data set with L1210 [2], the T/C is reported as 178%.
Regarding `CS(=O)(=O)Nc1ccc(Nc2c3ccccc3nc3ccc(Br)cc23)cc1`, in the data set with L1210 [1], the Activity worked out at 35 mg/kg/day. The T/C with L1210 [2] turned out to be 165%.
Regarding `CC(=O)Nc1ccc2c(Nc3ccc(NS(C)(=O)=O)cc3)c3ccccc3[n+](C)c2c1`, in the data set on L1210 [1], the Activity was determined as 15 mg/kg/day. In addition, the T/C in the data set on L1210 [2] was determined as 134%.
With `Cn1ccc(=N)c2ccccc21`, the pKa (commonly the pH at which an ionisable group is half protonated) in data set [3] is 12.4.
For `C[n+]1c2ccccc2c(Nc2ccccc2)c2ccccc21`, the Activity in the data set on L1210 [1] is listed as greater than 500 mg/kg/day.
Still for that read-out and setting: with `c1ccc(Nc2c3ccccc3nc3ccccc23)cc1` the figure was greater than 500 mg/kg/day.
Regarding `C[n+]1c2ccccc2c(Nc2ccccc2)c2ccc(N)cc21`, the Activity with L1210 [1] is on record as 20 mg/kg/day. Besides, the T/C in the data set with L1210 [2] is given as 148%.
On to `C[n+]1c2ccccc2c(Nc2ccc(S(N)(=O)=O)cc2)c2ccccc21`, for which the Activity in the data set on L1210 [1] is reported as greater than 500 mg/kg/day.
`C[n+]1c2ccccc2c(Nc2ccc(NS(C)(=O)=O)cc2)c2ccccc21`: in the data set on L1210 [1], the Activity turned out to be 95 mg/kg/day. Also, the T/C in the data set on L1210 [2] is recorded as 184%.
Turning to `CC(=O)Nc1cccc(Nc2c3ccccc3nc3ccccc23)c1`, the Activity in the data set with L1210 [1] was 30 mg/kg/day. Further, the T/C with L1210 [2] is recorded as 133%.
As for `COc1cc(NS(C)(=O)=O)ccc1Nc1c2ccccc2nc2ccc(Br)cc12`, the Activity with L1210 [1] amounted to 6 mg/kg/day. Also, the T/C in the data set with L1210 [2] is recorded as 219%.
Consider `NC(=O)c1ccc(Nc2c3ccccc3nc3ccccc23)cc1`, for which the Activity in the data set on L1210 [1] was greater than 500 mg/kg/day.
`Nc1cccc(Nc2c3ccccc3nc3ccccc23)c1`: the Activity with L1210 [1] amounted to 40 mg/kg/day. In the data set with L1210 [2], the T/C is recorded as 146%.
Turning to `Nc1ccc(Nc2c3ccccc3nc3ccccc23)cc1`, in the data set on L1210 [1], the Activity was determined as 33 mg/kg/day. Besides, the T/C in the data set with L1210 [2] worked out at 172%.
In the case of `CS(=O)(=O)Nc1ccc(Nc2c3ccccc3nc3cc([N+](=O)[O-])ccc23)cc1`, the Activity in the data set with L1210 [1] stood at 250 mg/kg/day. In the data set with L1210 [2], the T/C was 127%.
The corresponding values for `C[n+]1c2ccccc2c(Nc2cccc(N)c2)c2ccccc21` are 120 mg/kg/day and 137%.
With `C[n+]1c2ccccc2c(Nc2ccccc2)c2ccc([N+](=O)[O-])cc21`, the Activity in the data set with L1210 [1] was greater than 500 mg/kg/day.
In the case of `CS(=O)(=O)Nc1ccc(Nc2c3ccccc3nc3ccccc23)cc1`, the Activity in the data set on L1210 [1] was found to be 45 mg/kg/day. Further, the T/C with L1210 [2] was found to be 207%.
`CCCCS(=O)(=O)Nc1ccc(Nc2c3ccccc3[n+](C)c3ccccc23)cc1`: the Activity with L1210 [1] is recorded as greater than 500 mg/kg/day.
In the case of `C[n+]1c2ccccc2c(Nc2ccc(NS(C)(=O)=O)cc2)c2cc(N)ccc21`, the Activity in the data set with L1210 [1] is given as 1.25 mg/kg/day. Besides, in the data set on L1210 [2], the T/C stood at 180%.
In the case of `C[n+]1c2ccccc2c(Nc2ccc(NS(C)(=O)=O)cc2)c2cc(Br)ccc21`, the Activity in the data set with L1210 [1] amounted to 47 mg/kg/day. Besides, the T/C in the data set on L1210 [2] is recorded as 168%.
With `CCCCS(=O)(=O)Nc1ccc(Nc2c3ccccc3nc3ccccc23)cc1`, in the data set on L1210 [1], the Activity is given as greater than 500 mg/kg/day.
On the same count and under the same terms, with `C[n+]1c2ccccc2c(Nc2ccc(C(N)=O)cc2)c2ccccc21` the figure was greater than 500 mg/kg/day; with `C[n+]1c2ccccc2c(Nc2ccc(NS(C)(=O)=O)cc2)c2ccc([N+](=O)[O-])cc21`, greater than 500 mg/kg/day.
For `CC(=O)Nc1ccc2nc3ccccc3c(Nc3ccc(NS(C)(=O)=O)cc3)c2c1`, in the data set on L1210 [1], the Activity was determined as 13 mg/kg/day. Also, in the data set on L1210 [2], the T/C was 214%.
The corresponding values for `CCS(=O)(=O)Nc1ccc(Nc2c3ccccc3nc3ccccc23)cc1` are 150 mg/kg/day and 183%.
The corresponding values for `COc1cc(NS(C)(=O)=O)ccc1Nc1c2ccccc2nc2ccccc12` [AMSACRINE] are 12 mg/kg/day and 196%.
Regarding `CCCS(=O)(=O)Nc1ccc(Nc2c3ccccc3[n+](C)c3ccccc23)cc1`, in the data set with L1210 [1], the Activity was greater than 500 mg/kg/day.
On to `Cn1ccc(=N)cc1`, for which the pKa in data set [3] is 12.5.
In the case of `COc1cc(NS(C)(=O)=O)ccc1Nc1c2ccccc2[n+](C)c2ccccc12`, the Activity in the data set with L1210 [1] came to 12 mg/kg/day. For the same molecule, the T/C with L1210 [2] was determined as 172%.
As for `CC(=O)Nc1ccc2c(Nc3ccc(NS(C)(=O)=O)cc3)c3ccccc3nc2c1`, in the data set with L1210 [1], the Activity was 375 mg/kg/day. The T/C in the data set on L1210 [2] came out at 147%.
Take `CC(=O)Nc1ccc2c(Nc3ccccc3)c3ccccc3[n+](C)c2c1`: in the data set on L1210 [1], the Activity was 50 mg/kg/day. Also, the T/C in the data set on L1210 [2] came to 126%.
Take `CC(=O)Nc1cccc(Nc2c3ccccc3[n+](C)c3ccccc23)c1`: the Activity with L1210 [1] turned out to be 67 mg/kg/day. Also, in the data set on L1210 [2], the T/C came out at 132%.
The corresponding values for `CC(=O)Nc1ccc2c(c1)c(Nc1ccc(NS(C)(=O)=O)cc1)c1ccccc1[n+]2C` are 6 mg/kg/day and 181%.
The corresponding values for `C[n+]1c2ccccc2c(Nc2ccc(N)cc2)c2ccccc21` are 75 mg/kg/day and 163%.
Consider `CCCS(=O)(=O)Nc1ccc(Nc2c3ccccc3nc3ccccc23)cc1`, for which, in the data set with L1210 [1], the Activity amounted to 225 mg/kg/day. Moreover, the T/C in the data set on L1210 [2] was 134%.
The corresponding values for `CS(=O)(=O)Nc1ccc(Nc2c3ccccc3nc3ccc(N)cc23)cc1` are 2.5 mg/kg/day and 181%.
In the case of `NS(=O)(=O)c1ccc(Nc2c3ccccc3nc3ccccc23)cc1`, the Activity in the data set on L1210 [1] was greater than 500 mg/kg/day.
Consider `CC(=O)Nc1ccc2c(c1)c(Nc1ccccc1)c1ccccc1[n+]2C`, for which the Activity in the data set with L1210 [1] amounted to 22 mg/kg/day. Further, the T/C with L1210 [2] was determined as 158%.
On to `COc1cc(NS(C)(=O)=O)ccc1Nc1c2ccccc2[n+](C)c2ccc(Br)cc12`, for which the Activity with L1210 [1] is given as 12 mg/kg/day. Moreover, the T/C in the data set with L1210 [2] came out at 158%.
For the molecule `C[n+]1c2ccccc2c(Nc2ccc(NS(C)(=O)=O)cc2)c2ccc(N)cc21`, the Activity with L1210 [1] was found to be 5 mg/kg/day. The T/C in the data set with L1210 [2] is 167%.
